Values after ≈ are worked out from the molar mass of the structure shown. Active and inactive are the calls of the source. The rule behind the calls is not given here.
Columns and labels:
Escherichia coli [1] = test: Antimicrobial activity against Escherichia coli MTCC 443 after 24 hrs by broth microdilution method; assay type: functional
How it was run: (§1)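 Broth microdilution per CLSI: 6 h cultures (37 °C) diluted to ~10^5 CFU/mL; 2-fold serial dilutions in sterile water added to bacteria; 24 h at 37 °C; OD600 read. Triplicates, experiment done at least twice; mean OD vs concentration fitted sigmoidally, MIC taken where OD matched the no-bacteria control. E. coli grown in LB broth, S. aureus in yeast–dextrose broth.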

Staphylococcus aureus [2] = test: Antimicrobial activity against Staphylococcus aureus MTCC 737 after 24 hrs by broth microdilution method; assay type: functional; how it was run: as §1
Enterococcus faecium [3] = test: Antimicrobial activity against vancomycin-resistant Enterococcus faecium ATCC 51559 after 24 hrs by broth microdilution method; assay type: functional
How it was run: (§2)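 Broth microdilution per CLSI, 24 h at 37 °C. Inoculum is a 6 h 37 °C culture diluted to ~10^5 CFU/mL (yeast–dextrose broth for MRSA and K. pneumoniae). 50 μL of 2-fold dilutions in water plus 150 μL bacteria. Read by OD600, triplicates, run at least twice. MIC is taken from a sigmoidal fit as the point where OD equals the bacteria-free control.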

[4] = Hemolytic activity in human erythrocytes after 1 hr by spectrophotometry; assay type: ADME, cell-based, Erythrocyte
How it was run: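 Fresh heparinised human erythrocytes suspended to 5 vol % in PBS pH 7.4, mixed with serially diluted compound, 1 h at 37 °C; no-compound and 1 vol % Triton X-100 controls. Supernatant A540 after centrifugation gave % hemolysis; triplicates averaged, sigmoidal fit gave HC50.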

Staphylococcus aureus [5] = test: Antimicrobial activity against methicillin-resistant Staphylococcus aureus ATCC 33591 after 24 hrs by broth microdilution method; assay type: functional; how it was run: as §2
Klebsiella pneumoniae = test: Antimicrobial activity against beta-lactam-resistant Klebsiella pneumoniae ATCC 700603 after 24 hrs by broth microdilution method; assay type: functional; how it was run: as §2
Enterococcus faecium [6] = test: Antimicrobial activity against Enterococcus faecium ATCC 19634 after 24 hrs by broth microdilution method; assay type: functional
[7] = Critical micelle concentration of the compound; assay type: ADME
How it was run: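 Static light scattering at 90° (excitation and emission 400 nm) on compound dissolved at 500 μg/mL in yeast–dextrose broth at room temperature, measured over successive dilutions; cmc taken from the inflection point where intensity rises steeply then falls after a local maximum.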

Staphylococcus aureus [8] = test: Ratio of MIC for Staphylococcus aureus MTCC 737 after 2 hrs in presence of 50% human plasma to MIC for Staphylococcus aureus MTCC 737 after 2 hrs; assay type: functional
How it was run: (§3)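 Compound mixed 1:1 with fresh human plasma (50% plasma) and held at 37 °C; at 0, 2, 4, 6, 12 and 24 h aliquots were diluted 2-fold in 0.9% saline.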

Escherichia coli [9] = test: Antimicrobial activity against Escherichia coli MTCC 443 assessed as leakage of K+ at 12 times MIC using PBFI-AM by fluorescence spectroscopy; assay type: functional, organism-based
Staphylococcus aureus [10] = test: Antimicrobial activity against Staphylococcus aureus MTCC 737 assessed as leakage of K+ at 12 times MIC using PBFI-AM by fluorescence spectroscopy; assay type: functional, organism-based
Staphylococcus aureus [11] = test: Antimicrobial activity against Staphylococcus aureus MTCC 737 assessed as membrane permeabilization at 12 times MIC by propidium iodide staining method; assay type: functional, organism-based
Staphylococcus aureus [12] = test: Antimicrobial activity against Staphylococcus aureus MTCC 737 assessed as membrane depolarization at 12 times MIC using DiSC3 by fluorescence spectroscopy; assay type: functional, organism-based
How it was run: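 Mid-log S. aureus washed and resuspended in 5 mM HEPES, 5 mM glucose, 100 mM KCl (1:1:1); 2 μM DiSC3(5) added, 20 min preincubation.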

Staphylococcus aureus [13] = test: Ratio of MIC for Staphylococcus aureus MTCC 737 after 4 hrs in presence of 50% human plasma to MIC for Staphylococcus aureus MTCC 737 after 4 hrs; assay type: functional; how it was run: as §3
Staphylococcus aureus [14] = test: Bactericidal activity against Staphylococcus aureus MTCC 737 assessed as log reduction in CFU/ml at 6 times MIC by time-kill assay relative to control; assay type: functional
Escherichia coli [15] = test: Antimicrobial activity against Escherichia coli MTCC 443 assessed as membrane permeabilization at 12 times MIC by propidium iodide staining method; assay type: functional, organism-based

| Compound | MIC (Escherichia coli [1]; MTCC 443, 24 h) | MIC (Staphylococcus aureus [2]; MTCC 737, 24 h) | MIC (Enterococcus faecium [3]; ATCC 51559, 24 h) | HC50 at 1 h [4] | MIC (Staphylococcus aureus [5]; ATCC 33591, 24 h) | MIC (Klebsiella pneumoniae; ATCC 700603, 24 h) | MIC (Enterococcus faecium [6]; ATCC 19634, 24 h) | also measured |
| --- | --- | --- | --- | --- | --- | --- | --- | --- |
| CCCCCCCCCCCC(=O)N(CCCN)CCCN.O=C(O)C(F)(F)F.O=C(O)C(F)(F)F | 108 µg/mL | 45 µg/mL | 57 µg/mL | 107 µg/mL | 53 µg/mL | 163 µg/mL | 62 µg/mL |  |
| N[C@@H](Cc1ccccc1)C(=O)NCCCNCCCNC(=O)[C@@H](N)Cc1ccccc1.O=C(O)C(F)(F)F.O=C(O)C(F)(F)F.O=C(O)C(F)(F)F | > 250 µg/mL | > 250 µg/mL | > 250 µg/mL |  |  | > 250 µg/mL | > 250 µg/mL |  |
| CCCCCCCCCCCCCCCCCC(=O)N(CCCN)CCCN.O=C(O)C(F)(F)F.O=C(O)C(F)(F)F | 26 µg/mL | 21 µg/mL | 11 µg/mL | 42 µg/mL | 19 µg/mL | 106 µg/mL | 21 µg/mL |  |
| N[C@@H](Cc1ccccc1)C(=O)NCCCN(CCCNC(=O)[C@@H](N)Cc1ccccc1)C(=O)[C@@H](N)Cc1ccccc1.O=C(O)C(F)(F)F.O=C(O)C(F)(F)F.O=C(O)C(F)(F)F | > 250 µg/mL | > 250 µg/mL | > 250 µg/mL |  |  | > 250 µg/mL | > 250 µg/mL |  |
| CCCCCCCCCCCCCCCC(=O)N(CCCN)CCCN.O=C(O)C(F)(F)F.O=C(O)C(F)(F)F | 14 µg/mL | 12 µg/mL | 2.4 µg/mL | 52 µg/mL | 11 µg/mL | 65 µg/mL | 2.8 µg/mL |  |
| CCCCCCCCCCCCCCCC(=O)N(CCCNC(=O)[C@@H](N)Cc1ccccc1)CCCNC(=O)[C@@H](N)Cc1ccccc1.O=C(O)C(F)(F)F.O=C(O)C(F)(F)F | 227 µg/mL | 9 µg/mL | 2.7 µg/mL | 74 µg/mL | 4.6 µg/mL | 62 µg/mL | 7.6 µg/mL |  |
| CCCCCCCCCC(=O)N(CCCN)CCCN.O=C(O)C(F)(F)F.O=C(O)C(F)(F)F | 231 µg/mL | 240 µg/mL | 250 µg/mL | > 500 µg/mL | 137 µg/mL | > 250 µg/mL | > 250 µg/mL |  |
| CN[C@H](CC(C)C)C(=O)N[C@H]1C(=O)N[C@@H](CC(N)=O)C(=O)N[C@H]2C(=O)N[C@H]3C(=O)N[C@H](C(=O)N[C@H](C(=O)O)c4cc(O)cc(O)c4-c4cc3ccc4O)[C@H](O)c3ccc(c(Cl)c3)Oc3cc2cc(c3O[C@@H]2O[C@H](CO)[C@@H](O)[C@H](O)[C@H]2O[C@H]2C[C@](C)(N)[C@H](O)[C@H](C)O2)Oc2ccc(cc2Cl)[C@H]1O [VANCOMYCIN] |  | 0.8 µg/mL (≈ 0.552 µM) | > 1000 µg/mL |  | 0.8 µg/mL (≈ 0.552 µM) |  | 0.8 µg/mL (≈ 0.552 µM) |  |
| CCCCCCCCCC(=O)N(CCCNC(=O)[C@@H](N)Cc1ccccc1)CCCNC(=O)[C@@H](N)Cc1ccccc1.O=C(O)C(F)(F)F.O=C(O)C(F)(F)F | 19 µg/mL | 15 µg/mL | 14 µg/mL | 187 µg/mL | 20 µg/mL | 57 µg/mL | 29 µg/mL | CMC [7]: 156 µg/mL |
| CCCCCCCCCCCCCC(=O)N(CCCN)CCCN.O=C(O)C(F)(F)F.O=C(O)C(F)(F)F | 28 µg/mL | 18 µg/mL | 23 µg/mL | 72 µg/mL | 15 µg/mL | 47 µg/mL | 27 µg/mL |  |
| CCCCCCCCCCCCCCCCCC(=O)N(CCCNC(=O)[C@@H](N)Cc1ccccc1)CCCNC(=O)[C@@H](N)Cc1ccccc1.O=C(O)C(F)(F)F.O=C(O)C(F)(F)F | 248 µg/mL | 11 µg/mL | 2.9 µg/mL | 65 µg/mL | 5.2 µg/mL | 87 µg/mL | 10 µg/mL | CMC [7]: 20 µg/mL |
| CCCCCCCCCCCC(=O)N(CCCNC(=O)[C@@H](N)Cc1ccccc1)CCCNC(=O)[C@@H](N)Cc1ccccc1.O=C(O)C(F)(F)F.O=C(O)C(F)(F)F | 10 µg/mL | 3.6 µg/mL | 2.3 µg/mL | 171 µg/mL | 3.3 µg/mL | 8 µg/mL | 4 µg/mL | fold change (FC) (Staphylococcus aureus [8]): 2; Activity (Escherichia coli [9]): Active; Activity (Staphylococcus aureus [10]): Active; Activity (Staphylococcus aureus [11]): Active; Activity (Staphylococcus aureus [12]): Active; CMC [7]: 40 µg/mL; fold change (FC) (Staphylococcus aureus [13]): 4; FC (Staphylococcus aureus [14]): 3; Activity (Escherichia coli [15]): Active |
| N[C@@H](Cc1ccccc1)C(=O)NCCCN(CCCNC(=O)[C@@H](N)Cc1ccccc1)C(=O)Cc1cccc2ccccc12.O=C(O)C(F)(F)F.O=C(O)C(F)(F)F | > 250 µg/mL | > 250 µg/mL | > 250 µg/mL |  |  | > 250 µg/mL | > 250 µg/mL |  |
| CCCCCCCCCCCCCC(=O)N(CCCNC(=O)[C@@H](N)Cc1ccccc1)CCCNC(=O)[C@@H](N)Cc1ccccc1.O=C(O)C(F)(F)F.O=C(O)C(F)(F)F | 14 µg/mL | 6 µg/mL | 2.4 µg/mL | 124 µg/mL | 4.1 µg/mL | 16 µg/mL | 4.5 µg/mL |  |
| COLISTIN |  |  |  |  |  |  |  | MIC (Escherichia coli [1]): 0.5 µg/mL; MIC (Staphylococcus aureus [2]): 25 µg/mL; MIC (Enterococcus faecium [3]): > 250 µg/mL; MIC (Staphylococcus aureus [5]): 68 µg/mL; MIC (Klebsiella pneumoniae): 1.5 µg/mL; MIC (Enterococcus faecium [6]): > 250 µg/mL |

From ChEMBL document CHEMBL3352498, “Membrane active phenylalanine conjugated lipophilic norspermidine derivatives with selective antibacterial activity” (J Med Chem, 2014)
